# Test results published in ChEMBL document CHEMBL3596109, “In vitro antiplasmodial activity of triazole-linked chloroquinoline derivatives synthesized from 7-chloro-N-(prop-2-yn-1-yl)quinolin-4-amine” (Bioorg Med Chem, 2015).
# How the values were obtained:
# Plasmodium falciparum [1] = experiment: Antiplasmodial activity against chloroquine-resistant asexual erythrocytic stage of Plasmodium falciparum Dd2 assessed as parasite growth inhibition by parasite lactate dehydrogenase assay; format: functional, organism-based
# Summary of the method: (§1)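 Asexual erythrocytic cultures were maintained continuously by a modified Trager–Jensen method. Samples came from 20 mg/mL DMSO stocks and were serially diluted 2-fold in complete medium over 10 concentrations, from 100 µg/mL down to 0.20 µg/mL; some started at 1000 µg/mL. Reference drugs started at 100 ng/mL. Read-out was modified pLDH. IC50 came from full dose-response curves, run in triplicate on two occasions.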
# Plasmodium falciparum [2] = experiment: Antiplasmodial activity against chloroquine-sensitive asexual erythrocytic stage of Plasmodium falciparum NF54 assessed as parasite growth inhibition by parasite lactate dehydrogenase assay; format: functional, organism-based; summary of the method: as §1
# Plasmodium falciparum [3] = experiment: Resistance index, ratio of IC50 for chloroquine-resistant asexual erythrocytic stage of Plasmodium falciparum Dd2 to IC50 for chloroquine-sensitive asexual erythrocytic stage of Plasmodium falciparum NF54; format: functional
# Plasmodium falciparum [4] = experiment: Potency index, ratio of chloroquine IC50 to compound IC50 for chloroquine-resistant asexual erythrocytic stage of Plasmodium falciparum Dd2
compound,measurement,setting,value
Clc1ccc2c(NCc3cn(CCCN4c5ccccc5CCc5ccccc54)nn3)ccnc2c1,IC50,Plasmodium falciparum [1],74.1 nM
same,IC50,Plasmodium falciparum [2],64.3 nM
same,Ratio IC50,Plasmodium falciparum [3],1.2
same,Ratio IC50,Plasmodium falciparum [4],3
Clc1ccc2c(NCc3cn(CCCN4CCCC4)nn3)ccnc2c1,IC50,Plasmodium falciparum [1],18.4 nM
same,IC50,Plasmodium falciparum [2],149 nM
same,Ratio IC50,Plasmodium falciparum [3],8.1
CCN(CC)CCCn1cc(CNc2ccnc3cc(Cl)ccc23)nn1,IC50,Plasmodium falciparum [1],1980 nM
same,IC50,Plasmodium falciparum [2],5330 nM
same,Ratio IC50,Plasmodium falciparum [3],2.7
CN(CCCn1cc(CNc2ccnc3cc(Cl)ccc23)nn1)Cc1ccccc1,IC50,Plasmodium falciparum [1],50.8 nM
same,IC50,Plasmodium falciparum [2],15 nM
same,Ratio IC50,Plasmodium falciparum [3],3.4
same,Ratio IC50,Plasmodium falciparum [4],3
Clc1ccc2c(NCc3cn(CCN4CCCC4)nn3)ccnc2c1,IC50,Plasmodium falciparum [1],69.3 nM
same,IC50,Plasmodium falciparum [2],16.2 nM
same,Ratio IC50,Plasmodium falciparum [3],4.3
same,Ratio IC50,Plasmodium falciparum [4],3
CN(CCCn1cc(CNc2ccnc3cc(Cl)ccc23)nn1)c1ccccc1,IC50,Plasmodium falciparum [1],165 nM
same,IC50,Plasmodium falciparum [2],305 nM
same,Ratio IC50,Plasmodium falciparum [3],1.8
Clc1ccc2c(NCc3cn(CCN4CCOCC4)nn3)ccnc2c1,IC50,Plasmodium falciparum [1],1300 nM
same,IC50,Plasmodium falciparum [2],1760 nM
same,Ratio IC50,Plasmodium falciparum [3],1.4
Clc1ccc2c(NCc3cn(CCN4CCCCC4)nn3)ccnc2c1,IC50,Plasmodium falciparum [1],51.6 nM
same,IC50,Plasmodium falciparum [2],10.2 nM
same,Ratio IC50,Plasmodium falciparum [3],5.1
same,Ratio IC50,Plasmodium falciparum [4],3
CN(CCn1cc(CNc2ccnc3cc(Cl)ccc23)nn1)c1ccccc1,IC50,Plasmodium falciparum [1],380 nM
same,IC50,Plasmodium falciparum [2],492 nM
same,Ratio IC50,Plasmodium falciparum [3],1.3
Clc1ccc2c(NCc3cn(CCCN4CCOCC4)nn3)ccnc2c1,IC50,Plasmodium falciparum [1],77.7 nM
same,IC50,Plasmodium falciparum [2],261 nM
same,Ratio IC50,Plasmodium falciparum [3],3.3
CCN(CC)CCn1cc(CNc2ccnc3cc(Cl)ccc23)nn1,IC50,Plasmodium falciparum [1],53.5 nM
same,IC50,Plasmodium falciparum [2],9.8 nM
same,Ratio IC50,Plasmodium falciparum [3],5.5
same,Ratio IC50,Plasmodium falciparum [4],3
Clc1ccc2c(NCc3cn(CCCN(Cc4ccccc4)Cc4ccccc4)nn3)ccnc2c1,IC50,Plasmodium falciparum [1],114 nM
same,IC50,Plasmodium falciparum [2],2240 nM
same,Ratio IC50,Plasmodium falciparum [3],20
Clc1ccc2c(NCc3cn(CCN(Cc4ccccc4)Cc4ccccc4)nn3)ccnc2c1,IC50,Plasmodium falciparum [1],78.6 nM
same,IC50,Plasmodium falciparum [2],140 nM
same,Ratio IC50,Plasmodium falciparum [3],0.6
same,Ratio IC50,Plasmodium falciparum [4],3
CN(CCn1cc(CNc2ccnc3cc(Cl)ccc23)nn1)Cc1ccccc1,IC50,Plasmodium falciparum [1],151 nM
same,IC50,Plasmodium falciparum [2],216 nM
same,Ratio IC50,Plasmodium falciparum [3],1.4
Clc1ccc2c(NCc3cn(CCCN4CCCCC4)nn3)ccnc2c1,IC50,Plasmodium falciparum [1],8.9 nM
same,IC50,Plasmodium falciparum [2],123 nM
same,Ratio IC50,Plasmodium falciparum [3],14
C[C@H]1[C@H](OC(=O)CCC(=O)O)O[C@@H]2O[C@@]3(C)CC[C@H]4[C@H](C)CC[C@@H]1[C@@]24OO3 [ARTESUNATE],IC50,Plasmodium falciparum [1],24.2 nM
same,IC50,Plasmodium falciparum [2],< 5.2 nM
same,Ratio IC50,Plasmodium falciparum [3],4.6
